Values after ≈ are worked out from the molar mass of the structure shown. Active and inactive are the calls of the source. No cut-off for these calls is given here.
How the values were obtained:
[1] = system: O=C(OCc1ccccc1)c1cn2c(=O)n(Cc3ccccc3)c(=O)cc2s1; settings: Homo sapiens
Rattus norvegicus [2] = assay: Toxicity in Sprague-Dawley rat model of musculoskeletal syndrome side effect assessed as induction of joint fibroplasia at 2000 mg/kg/day, po after 14 days; assay type: organism-based; parameters: route oral; settings: in vivo, 336 h
Method in brief: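 Sprague-Dawley rats (6/sex) given vehicle or 2000 mg/kg/day orally for 14 days; a non-selective hydroxamate MMP inhibitor at 2000 mg/kg/day as positive control. Calcaneon tendon and femorotibial, tibiotarsal, humeroradial joints taken bilaterally; femorotibial joints formalin-fixed, decalcified, H&E-stained, examined by light microscopy for fibroplasia.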

[3] = Drug level in Sprague-Dawley rat model of musculoskeletal syndrome side effect at 2000 mg/kg/day, po after 14 days; assay type: ADME, organism-based; parameters: route oral; settings: in vivo
[4] = biological target: T1, Matrix metalloproteinase-17 (Homo sapiens, UniProt Q9ULZ9); assay: Inhibition of MMP17 catalytic domain
T1 sequence (Q9ULZ9 whole entry): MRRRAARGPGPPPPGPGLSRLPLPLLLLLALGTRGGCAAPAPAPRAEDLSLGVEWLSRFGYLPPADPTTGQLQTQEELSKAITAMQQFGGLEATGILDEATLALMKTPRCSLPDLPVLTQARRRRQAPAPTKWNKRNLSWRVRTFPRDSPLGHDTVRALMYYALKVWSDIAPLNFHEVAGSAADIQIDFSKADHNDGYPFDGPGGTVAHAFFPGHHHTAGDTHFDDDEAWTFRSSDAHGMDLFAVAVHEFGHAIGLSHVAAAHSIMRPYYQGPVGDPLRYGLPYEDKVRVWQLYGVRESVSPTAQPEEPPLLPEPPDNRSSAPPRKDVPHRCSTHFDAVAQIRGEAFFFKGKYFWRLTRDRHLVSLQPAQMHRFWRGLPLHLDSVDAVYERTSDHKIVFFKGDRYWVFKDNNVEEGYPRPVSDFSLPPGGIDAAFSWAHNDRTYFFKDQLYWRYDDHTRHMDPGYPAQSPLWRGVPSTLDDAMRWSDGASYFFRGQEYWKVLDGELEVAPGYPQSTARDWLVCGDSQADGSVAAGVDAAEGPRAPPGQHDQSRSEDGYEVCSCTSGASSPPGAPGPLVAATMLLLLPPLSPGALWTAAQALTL
Method in brief: (§1)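 Buffer: 50 mM Hepes pH 7.0, 10 mM CaCl2, 1 mM DTNB, 0.005% Brij 35, 1% final DMSO. […] Initial rate read as A412 increase at 25 °C. At least triplicate inhibitor titrations. % of control activity fit to a sloped IC50 equation.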

Matrilysin = biological target: T2, Matrilysin (Homo sapiens, UniProt P09237); assay: Inhibition of MMP7
T2 sequence (P09237 whole entry): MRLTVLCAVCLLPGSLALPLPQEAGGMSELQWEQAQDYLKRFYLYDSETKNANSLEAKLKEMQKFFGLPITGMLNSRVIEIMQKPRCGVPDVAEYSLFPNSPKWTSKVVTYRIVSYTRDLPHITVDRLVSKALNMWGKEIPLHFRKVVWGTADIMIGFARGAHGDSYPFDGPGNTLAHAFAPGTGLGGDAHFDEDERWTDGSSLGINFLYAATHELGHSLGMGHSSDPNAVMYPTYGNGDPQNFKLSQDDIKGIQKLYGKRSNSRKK
Method in brief: as §1

Collagenase 3 = Collagenase 3 (Homo sapiens, UniProt P45452)
Stromelysin-1 = Stromelysin-1 (Homo sapiens, UniProt P08254); assay: Inhibition of MMP3 catalytic domain
Method in brief: as §1

[5] = biological target: Matrix metalloproteinase-14 (Homo sapiens, UniProt P50281); assay: Inhibition of MMP14 catalytic domain
Method in brief: as §1

[6] = biological target: Macrophage metalloelastase (Homo sapiens, UniProt P39900); assay: Inhibition of MMP12 catalytic domain
Method in brief: as §1

[7] = biological target: 72 kDa type IV collagenase (Homo sapiens, UniProt P08253); assay: Inhibition of MMP2
Neutrophil collagenase = Neutrophil collagenase (Homo sapiens, UniProt P22894); assay: Inhibition of MMP8 catalytic domain
Interstitial collagenase = biological target: T3, Interstitial collagenase (Homo sapiens, UniProt P03956); assay: Inhibition of MMP1
T3 sequence (P03956 whole entry): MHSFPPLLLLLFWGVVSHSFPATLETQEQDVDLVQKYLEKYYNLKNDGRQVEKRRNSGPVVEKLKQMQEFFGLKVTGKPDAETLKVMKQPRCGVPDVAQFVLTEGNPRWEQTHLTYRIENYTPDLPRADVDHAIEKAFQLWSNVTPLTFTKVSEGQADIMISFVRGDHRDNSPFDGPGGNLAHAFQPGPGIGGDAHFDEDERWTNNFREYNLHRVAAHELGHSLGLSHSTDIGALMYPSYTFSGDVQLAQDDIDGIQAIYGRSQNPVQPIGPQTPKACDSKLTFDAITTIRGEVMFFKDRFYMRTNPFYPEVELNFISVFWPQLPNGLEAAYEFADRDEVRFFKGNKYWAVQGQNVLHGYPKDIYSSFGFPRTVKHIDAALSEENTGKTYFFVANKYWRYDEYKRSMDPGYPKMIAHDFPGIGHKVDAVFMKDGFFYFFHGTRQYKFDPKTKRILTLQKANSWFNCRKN

[8] = biological target: Matrix metalloproteinase-9 (Homo sapiens, UniProt P14780); assay: Inhibition of MMP9
[9] = Solubility in phosphate buffer at pH 6.5; assay type: physicochemical
[10] = biological target: T4, A disintegrin and metalloproteinase with thrombospondin motifs 5 (Homo sapiens, UniProt Q9UNA0); assay: Inhibition of human ADAMTS5 assessed as cleavage of aggrecan substrate
T4 sequence (Q9UNA0 whole entry): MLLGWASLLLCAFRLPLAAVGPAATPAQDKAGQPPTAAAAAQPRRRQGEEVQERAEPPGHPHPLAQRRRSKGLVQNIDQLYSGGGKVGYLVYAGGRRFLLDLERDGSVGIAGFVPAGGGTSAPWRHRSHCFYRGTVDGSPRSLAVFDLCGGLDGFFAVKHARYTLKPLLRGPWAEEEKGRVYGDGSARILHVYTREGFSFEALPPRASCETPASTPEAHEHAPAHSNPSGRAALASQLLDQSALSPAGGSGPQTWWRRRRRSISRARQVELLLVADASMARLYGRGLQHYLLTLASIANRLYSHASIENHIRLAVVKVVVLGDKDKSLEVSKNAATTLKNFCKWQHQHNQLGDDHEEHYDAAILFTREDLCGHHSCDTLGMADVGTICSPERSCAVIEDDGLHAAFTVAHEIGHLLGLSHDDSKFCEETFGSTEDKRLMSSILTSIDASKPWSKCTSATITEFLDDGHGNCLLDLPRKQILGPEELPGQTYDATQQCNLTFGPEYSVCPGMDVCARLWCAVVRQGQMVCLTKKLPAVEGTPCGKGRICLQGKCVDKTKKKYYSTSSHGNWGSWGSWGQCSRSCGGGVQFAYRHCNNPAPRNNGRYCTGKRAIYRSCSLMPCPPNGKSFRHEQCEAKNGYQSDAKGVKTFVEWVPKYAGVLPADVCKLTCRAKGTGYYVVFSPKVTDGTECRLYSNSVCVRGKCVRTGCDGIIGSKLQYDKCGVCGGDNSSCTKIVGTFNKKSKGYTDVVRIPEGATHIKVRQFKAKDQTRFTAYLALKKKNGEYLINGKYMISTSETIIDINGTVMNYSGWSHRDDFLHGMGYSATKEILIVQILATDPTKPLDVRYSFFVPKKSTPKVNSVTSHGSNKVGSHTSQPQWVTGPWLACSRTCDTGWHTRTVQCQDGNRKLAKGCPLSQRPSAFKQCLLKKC
Method in brief: (§2)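 Isolated human enzyme with native aggrecan as substrate. Cleavage quantified using the BC-3 neoepitope antibody.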

Rattus norvegicus [11] = assay: Inhibition of human MMP13-induced type 2 collagen degradation in rat cartilage damage model assessed as type2 collagen neoepitope biomarker level at 0.1 mg/kg, po by enzyme-linked immunosorbent assay; assay type: functional, organism-based; parameters: dose 0.1 mg/kg
Method in brief: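 Rats (12 per group) dosed orally with vehicle or various doses; 3 h later knees injected intra-articularly with 12 µg activated full-length human MMP13. Sacrifice 2 h after injection; synovial space lavaged twice with 80 µl saline. Type II collagen neoepitope in lavage quantified by ELISA.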

[12] = AUC (0 to 24 hrs) in Sprague-Dawley rat model of musculoskeletal syndrome side effect at 2000 mg/kg/day, po after 14 days; assay type: ADME, organism-based; parameters: time < 24 hr, dose 2000 mg/kg/day, route oral; settings: in vivo
[13] = Solubility in phosphate buffer at pH 6; assay type: physicochemical
[14] = AUC (0 to 24 hrs) in New Zealand white rabbit osteoarthritis model at 30 mg/kg, po twice daily after 5 weeks; assay type: ADME, organism-based, Oryctolagus cuniculus; parameters: time < 24 hr, dose 30 mg/kg, route oral; settings: in vivo
Cartilage tissue = assay: Inhibition of IL1alpha and oncostatin M-stimulated hydroxyproline release from bovine nasal cartilage; assay type: functional, tissue-based; settings: Bos taurus
Method in brief: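 Bovine nasal cartilage explants (1 × 3 mm, 9 per group) cultured 2 weeks with interleukin-1 (50 ng/ml) plus oncostatin M (50 ng/ml), with vehicle or up to 10 µM inhibitor. Medium refreshed twice weekly and pooled for hydroxyproline assay; remaining cartilage papain-digested and its hydroxyproline measured. IC50 taken from a plot of inhibition of cartilage degradation; means ± S.E.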

[15] = biological target: T5, A disintegrin and metalloproteinase with thrombospondin motifs 4 (Homo sapiens, UniProt O75173); assay: Inhibition of human ADAMTS4 assessed as cleavage of aggrecan substrate
T5 sequence (O75173 whole entry): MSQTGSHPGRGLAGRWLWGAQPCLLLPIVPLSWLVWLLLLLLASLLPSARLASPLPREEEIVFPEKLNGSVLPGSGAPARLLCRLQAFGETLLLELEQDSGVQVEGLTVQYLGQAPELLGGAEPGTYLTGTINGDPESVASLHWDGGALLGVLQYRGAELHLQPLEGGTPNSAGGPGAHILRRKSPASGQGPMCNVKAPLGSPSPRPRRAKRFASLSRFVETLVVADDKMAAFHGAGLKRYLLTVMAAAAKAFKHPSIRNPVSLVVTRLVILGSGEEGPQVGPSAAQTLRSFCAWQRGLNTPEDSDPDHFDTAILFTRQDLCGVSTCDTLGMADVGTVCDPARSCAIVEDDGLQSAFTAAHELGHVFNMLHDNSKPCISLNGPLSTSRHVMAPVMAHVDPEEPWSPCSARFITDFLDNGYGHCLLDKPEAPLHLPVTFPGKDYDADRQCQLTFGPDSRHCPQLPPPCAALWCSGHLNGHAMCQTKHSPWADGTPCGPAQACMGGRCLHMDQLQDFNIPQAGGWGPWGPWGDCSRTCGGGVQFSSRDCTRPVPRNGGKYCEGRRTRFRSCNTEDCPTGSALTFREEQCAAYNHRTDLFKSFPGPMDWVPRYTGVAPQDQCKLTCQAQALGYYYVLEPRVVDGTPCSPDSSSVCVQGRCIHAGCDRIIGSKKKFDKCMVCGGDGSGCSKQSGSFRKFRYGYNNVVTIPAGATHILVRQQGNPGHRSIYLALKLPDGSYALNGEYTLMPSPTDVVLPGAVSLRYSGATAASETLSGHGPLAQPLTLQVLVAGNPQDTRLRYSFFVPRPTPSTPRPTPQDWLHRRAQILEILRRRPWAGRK
Method in brief: as §2

[16] = Plasma concentration in New Zealand white rabbit osteoarthritis model at 30 mg/kg, po twice daily after 5 weeks; assay type: ADME, organism-based, Oryctolagus cuniculus; parameters: dose 30 mg/kg, route oral
Oryctolagus cuniculus [17] = assay: Inhibition of cartilage damage in New Zealand white rabbit osteoarthritis model assessed as reduction of cartilage lesion on femoral condyles at 30 mg/kg, po twice daily after 5 weeks relative to control; assay type: functional, Condyle; parameters: scale not given: the % may be the effect or the level left
Method in brief: (§3)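 Oral dosing 30 mg/kg or vehicle twice daily from day 1 post-op for 5 weeks. Joints removed, stained with India ink; two-dimensional lesion areas on tibial plateaus and femoral condyles measured; means ± S.E., compared to vehicle.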

[18] = Solubility in phosphate buffer at pH 7.5; assay type: physicochemical
Oryctolagus cuniculus [19] = assay: Inhibition of cartilage damage in New Zealand white rabbit osteoarthritis model assessed as reduction of cartilage lesion on tibial plateau at 30 mg/kg, po twice daily after 5 weeks relative to control; assay type: functional; parameters: scale not given: the % may be the effect or the level left
Method in brief: as §3

Stromelysin-1, sequence (P08254 whole entry, the tested form may be a part): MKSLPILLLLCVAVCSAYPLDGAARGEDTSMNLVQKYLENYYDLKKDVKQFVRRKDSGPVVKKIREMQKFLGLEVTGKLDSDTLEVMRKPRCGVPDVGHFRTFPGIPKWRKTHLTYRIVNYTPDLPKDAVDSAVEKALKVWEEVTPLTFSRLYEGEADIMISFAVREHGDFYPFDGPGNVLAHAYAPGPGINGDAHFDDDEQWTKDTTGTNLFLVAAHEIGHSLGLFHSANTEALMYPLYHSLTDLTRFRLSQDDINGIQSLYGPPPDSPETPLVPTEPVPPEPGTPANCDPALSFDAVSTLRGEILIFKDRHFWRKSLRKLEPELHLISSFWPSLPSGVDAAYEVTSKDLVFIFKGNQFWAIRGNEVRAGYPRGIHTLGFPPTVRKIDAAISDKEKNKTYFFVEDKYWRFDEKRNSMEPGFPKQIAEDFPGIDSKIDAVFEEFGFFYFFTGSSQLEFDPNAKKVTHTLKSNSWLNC
Macrophage metalloelastase, sequence (P39900 whole entry, the tested form may be a part): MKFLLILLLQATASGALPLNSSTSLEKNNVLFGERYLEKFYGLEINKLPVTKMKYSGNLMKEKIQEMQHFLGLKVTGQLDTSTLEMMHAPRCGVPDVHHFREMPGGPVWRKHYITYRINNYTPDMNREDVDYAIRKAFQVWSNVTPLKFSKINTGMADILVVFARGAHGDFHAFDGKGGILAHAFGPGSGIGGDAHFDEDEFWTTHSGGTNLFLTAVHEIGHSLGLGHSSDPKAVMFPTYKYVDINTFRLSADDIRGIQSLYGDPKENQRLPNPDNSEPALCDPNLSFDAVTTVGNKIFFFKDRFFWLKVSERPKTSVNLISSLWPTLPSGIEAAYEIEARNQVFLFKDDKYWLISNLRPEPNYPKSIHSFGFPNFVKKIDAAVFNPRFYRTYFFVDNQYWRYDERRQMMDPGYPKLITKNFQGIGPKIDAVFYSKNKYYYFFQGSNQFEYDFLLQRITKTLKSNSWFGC
Neutrophil collagenase, sequence (P22894 whole entry, the tested form may be a part): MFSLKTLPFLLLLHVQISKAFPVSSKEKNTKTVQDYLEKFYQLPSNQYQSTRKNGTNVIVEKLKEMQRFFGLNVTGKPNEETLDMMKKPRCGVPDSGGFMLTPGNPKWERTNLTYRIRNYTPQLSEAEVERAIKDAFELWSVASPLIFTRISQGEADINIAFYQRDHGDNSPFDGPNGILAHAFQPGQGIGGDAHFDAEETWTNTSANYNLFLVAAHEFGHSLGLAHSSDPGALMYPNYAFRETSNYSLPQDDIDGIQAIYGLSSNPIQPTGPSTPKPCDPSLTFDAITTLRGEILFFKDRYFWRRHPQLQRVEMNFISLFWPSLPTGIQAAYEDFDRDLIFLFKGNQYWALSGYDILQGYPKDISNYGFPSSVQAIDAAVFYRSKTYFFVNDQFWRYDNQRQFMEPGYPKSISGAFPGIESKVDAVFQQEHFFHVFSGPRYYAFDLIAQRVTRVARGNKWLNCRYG
Matrix metalloproteinase-9, sequence (P14780 whole entry): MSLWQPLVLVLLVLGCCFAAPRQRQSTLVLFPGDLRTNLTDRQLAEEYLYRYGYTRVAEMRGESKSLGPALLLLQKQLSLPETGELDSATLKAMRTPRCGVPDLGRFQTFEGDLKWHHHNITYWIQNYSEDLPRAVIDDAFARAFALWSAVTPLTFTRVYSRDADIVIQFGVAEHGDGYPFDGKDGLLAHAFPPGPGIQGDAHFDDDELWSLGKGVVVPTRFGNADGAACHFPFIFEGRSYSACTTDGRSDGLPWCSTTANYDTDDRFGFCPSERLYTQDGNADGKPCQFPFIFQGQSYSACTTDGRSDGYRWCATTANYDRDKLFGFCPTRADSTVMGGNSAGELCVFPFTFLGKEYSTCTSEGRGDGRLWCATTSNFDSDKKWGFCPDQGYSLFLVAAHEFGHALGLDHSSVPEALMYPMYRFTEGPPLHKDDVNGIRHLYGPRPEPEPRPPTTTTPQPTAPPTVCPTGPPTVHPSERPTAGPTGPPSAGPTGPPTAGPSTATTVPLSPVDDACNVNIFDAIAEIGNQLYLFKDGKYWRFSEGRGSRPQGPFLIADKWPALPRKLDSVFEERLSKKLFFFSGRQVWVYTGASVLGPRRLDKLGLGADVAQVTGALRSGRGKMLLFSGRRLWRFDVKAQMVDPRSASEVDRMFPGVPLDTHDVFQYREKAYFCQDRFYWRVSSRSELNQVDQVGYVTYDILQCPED
72 kDa type IV collagenase, sequence (P08253 whole entry, the tested form may be a part): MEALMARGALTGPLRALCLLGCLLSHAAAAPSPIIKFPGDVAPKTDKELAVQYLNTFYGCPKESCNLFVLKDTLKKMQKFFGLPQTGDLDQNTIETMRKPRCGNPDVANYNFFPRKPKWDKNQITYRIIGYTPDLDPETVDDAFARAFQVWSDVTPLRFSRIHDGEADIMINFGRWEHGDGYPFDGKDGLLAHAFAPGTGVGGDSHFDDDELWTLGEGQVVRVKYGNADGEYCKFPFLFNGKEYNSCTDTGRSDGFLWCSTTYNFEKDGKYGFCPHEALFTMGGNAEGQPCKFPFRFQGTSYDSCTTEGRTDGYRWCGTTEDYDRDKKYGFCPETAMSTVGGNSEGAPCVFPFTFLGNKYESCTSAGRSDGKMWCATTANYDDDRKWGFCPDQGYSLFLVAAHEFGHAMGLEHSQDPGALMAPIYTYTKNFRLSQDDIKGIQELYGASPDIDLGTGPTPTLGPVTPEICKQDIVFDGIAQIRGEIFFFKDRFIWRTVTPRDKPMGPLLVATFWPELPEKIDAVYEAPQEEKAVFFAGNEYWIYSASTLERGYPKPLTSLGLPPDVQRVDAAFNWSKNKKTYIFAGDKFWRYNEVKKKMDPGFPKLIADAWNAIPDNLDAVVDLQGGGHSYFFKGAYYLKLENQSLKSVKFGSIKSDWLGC

Compound: Collagenase 3 (Homo sapiens) (from UniProt P45452)
- Km [1]: 48 µM

Compound: CC(C)[C@@H](NS(=O)(=O)c1ccc(-c2ccc(Br)cc2)cc1)C(=O)NO
- Activity (Rattus norvegicus [2]): Toxic
- AUC at 336 h [3]: 94 µg·h/mL

Compound: CNC(=O)[C@H](Cc1c[nH]c2ccccc12)NC(=O)[C@@H](CC(=O)NO)CC(C)C [ILOMASTAT]
- IC50 [4]: 0.0034 µM
- IC50 (Matrilysin): 0.033 µM
- IC50 (Collagenase 3): 0.0052 µM
- IC50 (Stromelysin-1): 0.007 µM
- IC50 [5]: 0.0047 µM
- IC50 [6]: 0.0051 µM

Compound: O=C(OCc1ccccc1)c1cn2c(=O)n(Cc3ccccc3)c(=O)cc2s1
- IC50 [7]: > 100 µM
- IC50 (Neutrophil collagenase): > 100 µM
- IC50 [4]: > 100 µM
- IC50 (Interstitial collagenase): > 100 µM
- IC50 [8]: > 100 µM
- IC50 (Matrilysin): > 100 µM
- IC50 (Stromelysin-1): > 100 µM
- IC50 [5]: > 100 µM
- IC50 [6]: > 100 µM

Compound: Cn1c(=O)n(Cc2ccc(C(=O)O)cc2)c(=O)c2cc(C#CCc3ccccc3)ccc21
- IC50 [7]: > 30 µM
- solubility [9]: < 3 µM
- IC50 [10]: > 25 µM
- Activity (Rattus norvegicus [11]): Active
- AUC at 24 h [12]: 1010 µg·h/mL
- solubility [13]: 20 µM (≈ 8.49 µg/mL)
- AUC at 24 h [14]: 6 µg·h/mL
- IC50 (Cartilage tissue): 1.3 µM
- IC50 (Neutrophil collagenase): > 100 µM
- IC50 [15]: > 25 µM
- IC50 [4]: > 30 µM
- Activity (Rattus norvegicus [2]): Non-toxic
- IC50 (Interstitial collagenase): > 30 µM
- IC50 [8]: > 100 µM
- AUC at 840 h [16]: 200 µg·h/mL
- IC50 (Matrilysin): > 30 µM
- IC50 (Stromelysin-1): > 30 µM
- IC50 [5]: > 30 µM
- IC50 [6]: > 100 µM
- Activity (Oryctolagus cuniculus [17]): 51%
- solubility [18]: < 3 µM
- AUC at 336 h [3]: 30 µg·h/mL
- Activity (Oryctolagus cuniculus [19]): 68%

From ChEMBL document CHEMBL1156486, “Discovery and characterization of a novel inhibitor of matrix metalloprotease-13 that reduces cartilage damage in vivo without joint fibroplasia side effects” (J Biol Chem, 2007)
